Tests used:
FRB-FKBP [1] = details: ref Bierer et al., 1990, cited from earlier work
[2] = ref Inoue et al., 2005; cited from earlier work
FRB-FKBP [3] = molecular target: FRB-FKBP (Homo sapiens, UniProt P42345+P62942); assay: Real-time reversibility of CBG-N + CBG-C PCA; format: cell-based
IκBα/β-TrCP = assay: Two-color PCA switch, red: IκBα/β-TrCP interaction; format: cell-based; details: HEK293T, TNFα 20 ng/ml
β-cat/β-TrCP = assay: Two-color PCA switch, green: β-cat/β-TrCP interaction; format: cell-based; details: HEK293T
NFκB = assay: NFκB-dependent transcriptional reporter; format: cell-based; details: HEK293T, 2 hours
How it was run: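 HEK293T cells in 24-well plates were transfected with an NFκB-driven FLuc reporter (200 ng/well). At 48 h the medium was changed to DMEM imaging medium. After 15 min equilibration a pre-treatment image was taken. Cells then received TNFα (20 ng/ml final) and/or a GSK3β inhibitor (50 μM final) or DMSO vehicle, and were re-imaged after 2 h in a humidified 5% CO2 incubator. Photon flux is reported as mean fold-initial ± S.E.M.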

PCA luciferase = assay: Control: effect on PCA luciferase enzyme activity; details: data not shown
EGFR = assay: EGFR-CBG PCA conformation sensing in CHO TetOn cells; format: cell-based
How it was run: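 CHO TetOn cells in 96-well plates were transfected for 24 h with EGFR-CBG PCA fusion pairs, then serum-starved for 3 h. They were pre-incubated for 20 min untreated, with DMSO vehicle, or with test compound (10 μM). Baseline was imaged every 15 s for 10 min, then 25 nM EGF was added and imaging continued for 20 min. Untreated-well signal was subtracted. Mean of 8 replicate wells.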

ΔFRB (S2035I)-FKBP = ΔFRB (S2035I)-FKBP (Homo sapiens, UniProt P42345+P62942, S2035I); assay: Luciferase PCA with mutant S2035I FRB; format: cell-based; details: HEK293T, 100 nM rapamycin for 6 hrs, Δ-N fusions
Chain of ΔFRB (S2035I)-FKBP (P42345 2024-2113 S2035I): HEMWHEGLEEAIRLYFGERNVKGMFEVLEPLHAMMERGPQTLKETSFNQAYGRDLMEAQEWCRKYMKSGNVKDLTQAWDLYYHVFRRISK
Chain of ΔFRB (S2035I)-FKBP (P62942 whole entry, the tested form may be a part): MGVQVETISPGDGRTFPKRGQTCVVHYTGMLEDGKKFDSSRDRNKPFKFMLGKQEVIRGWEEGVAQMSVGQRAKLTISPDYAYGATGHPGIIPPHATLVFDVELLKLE

IκBα = assay: IκBα-FLuc fusion reporter processing in HepG2 cells; format: cell-based; details: HepG2, TNFα 20 ng/mL
How it was run: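 HepG2 cells were transiently transfected with a κB5-driven IκBα-FLuc fusion reporter (wild type or Ser32/Ser36 Ala mutants). After 48 h the medium was replaced with fresh medium containing D-luciferin, and cells were stimulated with TNFα (20 ng/mL) or vehicle. Real-time bioluminescence imaging was run under 5% CO2. Photon flux is reported as fold-initial, fold-untreated, mean ± S.E.M.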

Chain of FRB-FKBP (Homo sapiens, UniProt P42345+P62942) (P42345 2024-2113 limits assumed): as the sequence (P42345 2024-2113 S2035I) above, with I12S counted along it
Chain of FRB-FKBP (Homo sapiens, UniProt P42345+P62942) (P62942 whole entry): as the sequence (P62942 whole entry, the tested form may be a part) above

For `C=CC[C@@H]1/C=C(\C)C[C@H](C)C[C@H](OC)[C@H]2O[C@@](O)(C(=O)C(=O)N3CCCC[C@H]3C(=O)O[C@H](/C(C)=C/[C@@H]3CC[C@@H](O)[C@H](OC)C3)[C@H](C)[C@@H](O)CC1=O)[C@H](C)C[C@@H]2OC` [FK506], the Ki (FRB-FKBP [1]; read-out: previously reported literature Ki) is listed as 0.4 nM, the membrane permeability [2] is listed as “somewhat low” and the “change of bioluminescence after rapamycin pre-treatment” value (FRB-FKBP [3]; HEK293T, CBG-N + CBG-C, rapamycin 10 nM, FK506 10 μM added at […]) is listed as “brisk loss of bioluminescence”.

In the case of `Cn1cc(C2=C(c3ccc(Cl)cc3Cl)C(=O)NC2=O)c2ccccc21` [SB-216763], the “basal and TNFα-induced IκBα/β-TrCP interactions (red photon flux)” value (IκBα/β-TrCP; SB-216763 50 μM) is reported as “inhibited”, the “basal β-cat/β-TrCP interactions (green photon flux)” value (β-cat/β-TrCP; SB-216763 50 μM) is reported as “attenuated” and the “TNFα-stimulated NFκB-dependent transcription (FLuc reporter)” value (NFκB; TNFα 20 ng/ml combined with SB216763 50 μM) is reported as “dramatically attenuated”. For the same molecule, the “effect on PCA luciferase enzyme activity per se” value (PCA luciferase) was “no effect”.

For `N#CC(=C(/N)Sc1ccccc1N)/C(C#N)=C(/N)Sc1ccccc1N` [U0126], the “recovery of luciferase PCA activity after EGF” value (EGFR; 10 μM U0126, 25 nM EGF) was “blunted recovery of luciferase PCA activity”.

In the case of `C[C@@H]1C[C@@H]([C@H](O)CC2CC(=O)NC(=O)C2)C(=O)[C@@H](C)C1` [cycloheximide], the “luciferase activity after rapamycin induction” value (FRB-FKBP [3]; cycloheximide 100 μM added to rapamycin-induced cells) is reported as “remained stable for up to 8 hours”.

In the case of `CO[C@H]1C[C@@H]2CC[C@@H](C)[C@@](O)(O2)C(=O)C(=O)N2CCCC[C@H]2C(=O)O[C@H]([C@H](C)C[C@@H]2CC[C@@H](O)[C@H](OC)C2)CC(=O)[C@H](C)/C=C(\C)[C@@H](O)[C@@H](OC)C(=O)[C@H](C)C[C@H](C)/C=C/C=C/C=C/1C` [rapamycin], the “induction of PCA signal” value (ΔFRB (S2035I)-FKBP) is listed as “no detectable induction”, the Kd (FRB-FKBP [1]; read-out: previously reported Kd) is listed as 0.2 nM and the membrane permeability [2] is listed as “somewhat low”.

With “EGF: recombinant mouse EGF ligand inducing EGFR activation (NSYPGCPSSYDGYCLNGGVCMHIESLDSYTCNCVIGYSGDRCQTRDLRWWELR; UniProt P01132 977-1029, looked up)” the “luciferase PCA signal response” value (EGFR; 25 nM recombinant mouse EGF) was “rapid biphasic signal response”.

For TNFα, the “IκBα/β-TrCP interactions (red photon flux)” value (IκBα/β-TrCP) was “increase in red photon flux”, the “IκBα-FLuc reporter signal (wild type)” value (IκBα) was “loss of signal” and the “β-cat/β-TrCP basal green photon flux” value (β-cat/β-TrCP; TNFα 20 ng/ml) was “no substantial change”. The “NFκB-dependent transcription (FLuc reporter)” value (NFκB; TNFα 20 ng/ml alone) was “robust transcriptional stimulation”.
